We go through two compounds from ChEMBL document CHEMBL1938298, “Synthesis and characterization of [¹²⁵I]2-iodo N-[(S)-{(S)-1-methylpiperidin-2-yl}(phenyl)methyl]3-trifluoromethyl-benzamide as novel imaging probe for glycine transporter 1” (Bioorg Med Chem, 2011).

Structures are written as SMILES. Active and inactive are the calls of the source. No cut-off for these calls is given here.

Data set [1] deals with Mus musculus. As to the kind of experiment: In vivo binding affinity to GlyT1 in ddY mouse brain hippocampus at 33.3 kBq, iv after 60 mins in presence of nonradioactive compound 2 mg/kg, iv administered 15 mins prior to compound administration relative to control. Particulars: tested as the 125I-labelled form. Details: dose 2 mg/kg. It counts as functional, organism-based. In a few lines: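 Male ddY mice (6 W, 30–35 g) were given [125I]5 (ca. 33.3 kBq, 0.1 mL) iv via tail vein. Blocker (2 mg/kg in 30% DMSO/saline) was given iv 15 min before the tracer. Mice were killed 30 or 60 min after injection and the brain regions were dissected and weighed. Gamma counting gave % dose/g, compared with control; n = 5–6.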

The target of data set [2] is T1, Sodium- and chloride-dependent glycine transporter 1 (Rattus norvegicus) (UniProt P28572).
T1 sequence (whole entry): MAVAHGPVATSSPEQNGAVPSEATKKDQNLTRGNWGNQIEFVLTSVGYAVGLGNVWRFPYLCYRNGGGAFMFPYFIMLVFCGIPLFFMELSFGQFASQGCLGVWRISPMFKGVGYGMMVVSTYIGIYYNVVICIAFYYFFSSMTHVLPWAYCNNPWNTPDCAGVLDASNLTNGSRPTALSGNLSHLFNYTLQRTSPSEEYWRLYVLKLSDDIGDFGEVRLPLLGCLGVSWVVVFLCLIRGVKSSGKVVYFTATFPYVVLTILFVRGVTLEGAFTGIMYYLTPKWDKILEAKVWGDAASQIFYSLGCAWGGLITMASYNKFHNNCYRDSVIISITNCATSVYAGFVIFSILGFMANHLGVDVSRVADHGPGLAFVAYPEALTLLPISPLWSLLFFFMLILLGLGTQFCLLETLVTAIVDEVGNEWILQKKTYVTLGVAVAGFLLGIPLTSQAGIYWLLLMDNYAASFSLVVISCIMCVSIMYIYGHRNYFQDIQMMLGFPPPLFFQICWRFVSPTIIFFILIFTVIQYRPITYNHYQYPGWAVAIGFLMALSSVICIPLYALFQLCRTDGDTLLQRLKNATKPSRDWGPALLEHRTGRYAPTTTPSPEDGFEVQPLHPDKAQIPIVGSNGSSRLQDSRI
As to the kind of experiment: Binding affinity to GlyT1 in rat brain medullary region at 0.03 to 0.04 nM preincubated for 20 mins in binding buffer before compound addition measured after 30 mins by autoradiography in presence of 0.01 mM GlyT1 inhibitor HPCP relative to control. To be noted: tested as the 125I-labelled form. It counts as tissue-based. The gist of the method: (§1)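 Rat brain sagittal sections (20 µm) preincubated 20 min at 25 °C in Tris-HCl buffer pH 7.5 (NaCl, KCl, MgCl2, CaCl2), then 30 min at 25 °C with [125I] tracer (100 kBq, 0.03–0.04 nM) plus competitor (10 µM; glycine 1 or 10 mM). Cold washes, imaging plate 3 days, ROI PSL minus background per mm². % control from ≥triplicate slices, three rats.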

The target in data set [3] is T1, Sodium- and chloride-dependent glycine transporter 1 (Rattus norvegicus). As to the kind of experiment: Binding affinity to GlyT1 in rat brain hippocampus at 0.03 to 0.04 nM preincubated for 20 mins in binding buffer before compound addition measured after 30 mins by autoradiography in presence of 10 mM GlyT1 substrate glycine relative to control. It counts as tissue-based. Particulars: tested as the 125I-labelled form. In a few lines:
as §1

The target is the same in data set [4]. As to the kind of experiment: Binding affinity to GlyT1 in rat brain corpus callosum at 0.03 to 0.04 nM preincubated for 20 mins in binding buffer before compound addition measured after 30 mins by autoradiography relative to control. It counts as tissue-based. To be noted: tested as the 125I-labelled form. The gist of the method:
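Rat brain sagittal sections (20 µm), 20 min preincubation at 25 °C in Tris-HCl pH 7.5 binding buffer, then [125I] tracer (100 kBq, 0.03–0.04 nM) for 30 min at 25 °C. Nonspecific binding taken with 10 µM unlabeled ligand. Imaging-plate read-out as (PSL−BG)/mm². Mean ± SD, n = 4–5 from at least three rats; Mann–Whitney U-test.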

Data set [5] shares this target. As to the kind of experiment: Binding affinity to GlyT1 in rat brain midbrain at 0.03 to 0.04 nM preincubated for 20 mins in binding buffer before compound addition measured after 30 mins by autoradiography in presence of 1 mM GlyT1 substrate glycine relative to control. It counts as tissue-based. To be noted: tested as the 125I-labelled form.
The target of data set [6] is T2, Sodium- and chloride-dependent glycine transporter 1 (Homo sapiens) (UniProt P48067).
T2 sequence (whole entry): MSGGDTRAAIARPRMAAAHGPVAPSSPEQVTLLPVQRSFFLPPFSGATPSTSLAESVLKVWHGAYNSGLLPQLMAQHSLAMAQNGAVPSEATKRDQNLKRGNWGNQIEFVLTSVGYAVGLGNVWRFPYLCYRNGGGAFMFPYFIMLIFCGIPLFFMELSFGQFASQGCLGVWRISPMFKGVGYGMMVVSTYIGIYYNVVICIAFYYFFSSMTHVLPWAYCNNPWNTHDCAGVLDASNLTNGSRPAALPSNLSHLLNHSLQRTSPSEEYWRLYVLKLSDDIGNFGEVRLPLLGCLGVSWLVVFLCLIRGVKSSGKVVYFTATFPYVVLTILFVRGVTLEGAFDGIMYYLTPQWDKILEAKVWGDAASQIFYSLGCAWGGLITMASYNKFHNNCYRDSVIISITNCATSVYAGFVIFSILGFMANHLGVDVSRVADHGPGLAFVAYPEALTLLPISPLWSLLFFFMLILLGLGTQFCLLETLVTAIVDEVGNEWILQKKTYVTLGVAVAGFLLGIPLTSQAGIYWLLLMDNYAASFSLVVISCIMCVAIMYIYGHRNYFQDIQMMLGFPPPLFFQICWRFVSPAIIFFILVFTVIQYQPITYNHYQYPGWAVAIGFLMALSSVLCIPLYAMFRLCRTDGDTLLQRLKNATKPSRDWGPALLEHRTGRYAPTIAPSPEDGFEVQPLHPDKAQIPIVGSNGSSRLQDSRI
As to the kind of experiment: Ratio of compound IC50 to ALX5407 IC50 for human GlyT1.

In data set [7] the target is T1, Sodium- and chloride-dependent glycine transporter 1 (Rattus norvegicus). As to the kind of experiment: Binding affinity to GlyT1 in rat brain cerebral cortex at 0.03 to 0.04 nM preincubated for 20 mins in binding buffer before compound addition measured after 30 mins by autoradiography in presence of 0.01 mM GlyT1 inhibitor ALX5407 relative to control. It counts as tissue-based. To be noted: tested as the 125I-labelled form. The gist of the method: as §1

For data set [8] the target is unchanged. The experiment in a line: Binding affinity to GlyT1 in rat brain corpus callosum at 0.03 to 0.04 nM preincubated for 20 mins in binding buffer before compound addition measured after 30 mins by autoradiography in presence of 0.01 mM GlyT1 inhibitor SSR504734 relative to control. It counts as tissue-based. To be noted: tested as the 125I-labelled form. The gist of the method: as §1

The subject of the next data set is Intestine. As to the kind of experiment: Drug uptake in ddY mouse intestine at 11.1 kBq, iv after 5 min by gamma counting. To be noted: in vivo. It counts as ADME, organism-based. In a few lines:
(§2)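 Male ddY mice (6 weeks, 30–35 g) received about 11.1 kBq [125I]tracer in 0.1 mL i.v. via tail vein. Killed at set times, organs dissected and weighed, radioactivity gamma counted. Reported as % injected dose/g tissue, mean ± SD, n = 5–6.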

Data set [9] deals with Mus musculus. As to the kind of experiment: In vivo binding affinity to GlyT1 in ddY mouse brain thalamus at 33.3 kBq, iv after 30 mins in presence of N-Me-SSR504734 2 mg/kg, iv administered 15 mins prior to compound administration relative to control. It counts as functional.
The nature of data set [10]: Metabolic stability in ddY mouse brain assessed as compound remaining at 185 kBq after 60 mins by radio-TLC. It counts as ADME, tissue-based. To be noted: read-out: Stability.
A further data set has as its system Brain. As to the kind of experiment: Drug uptake in ddY mouse brain at 11.1 kBq, iv after 15 min by gamma counting. It counts as ADME, organism-based. Particulars: in vivo. In a few lines:
as §2

Regarding `CN1CCCC[C@H]1[C@@H](NC(=O)c1cccc(C(F)(F)F)c1I)c1ccccc1`, the outcome (with Mus musculus [1]; in data set [4]) was Active. Besides, the Activity in data set [2] is 20.5%; in data set [3], 71.5%; in [5], 106%; in data set [7], 57.6%; in data set [8], 21.8%. For the same compound, the Ratio IC50 in data set [6] turned out to be 6.
With `CN1CCCC[C@H]1[C@@H](NC(=O)c1cccc(C(F)(F)F)c1[125I])c1ccccc1`, the figures for the Drug uptake in the data set on Intestine and in the data set on Brain were 2.47 % ID/g and 1.68 % ID/g, respectively. For the same compound, the Activity in the data set with Mus musculus [9] is 56%. Further, in data set [10], the remaining at 1 h stood at 89%.
